Here are results for 20 compounds from ChEMBL document CHEMBL1122270, “N-(4-substituted-thiazolyl)oxamic acid derivatives, a new series of potent, orally active antiallergy agents” (1983).

A value given as a limit tells only on which side of the number the result lay.

As usually defined, the ED50 is the dose that gives a 50% effect, or the effect in half of the subjects. A low value points to an effect at a small dose.

Common to all, as to format: functional
Assay [1] concerns Rattus norvegicus. In words: antiallergic activity by rat passive cutaneous anaphylaxis (PCA) assay when administered iv. Put shortly: (§1)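 Male rats sensitized by id injection of diluted rat anti-ovalbumin reaginic serum (0.1 mL each side of shaved back). 24 h later, compound in saline was mixed with 5 mg ovalbumin in 0.5 mL 2% Evans Blue and given iv at 1 mL/kg. Blued-spot diameters were read 30 min later. Six rats per group; ED50 is 50% area reduction versus control, with 95% confidence limits.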

For assay [2], the system named is Rattus norvegicus. In words: Antiallergic activity by rat passive cutaneous anaphylaxis (PCA) assay when administered perorally. To be noted: po. An outline of the steps: (§2)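 Rats were passively sensitized intradermally with diluted reaginic anti-ovalbumin serum 24 h before challenge. Compound was suspended in 1% acacia and dosed by oral feeding needle at 1 mL/kg. After 20-30 min, rats were challenged with 0.02 mg ovalbumin in 0.5 mL 2% Evans Blue. Blued areas were measured 30 min after challenge. Six rats per dose; ED50 is 50% area reduction from control, with 95% confidence limits.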

Assay [3] has as its system Rattus norvegicus. The assay is described as follows: Antiallergic activity by rat passive cutaneous anaphylaxis (PCA) assay when administered per orally;value ranges between (1.3-23). To be noted: po. Put shortly: as §2
Assay [4] relates to Rattus norvegicus. The assay is described as follows: Antiallergic activity by rat passive cutaneous anaphylaxis (PCA) assay when administered per orally.;value ranges between (1.3-3.2). The following applies: po. An outline of the steps:
as §2

For assay [5], the system named is Rattus norvegicus. The assay is described as follows: Antiallergic activity by rat passive cutaneous anaphylaxis (PCA) assay when administered per orally;value ranges between (4.67-21.77). The following applies: po. An outline of the steps: as §2
Assay [6] has as its system Rattus norvegicus. The assay is described as follows: Antiallergic activity by rat passive cutaneous anaphylaxis (PCA) assay when administered per orally;value ranges between (0.64-6.67). The following applies: po. Put shortly: as §2
In assay [7] the test system is Rattus norvegicus. In words: Antiallergic activity by rat passive cutaneous anaphylaxis (PCA) assay when administered per orally;value ranges between (0.11-0.75.). The following applies: po. Put shortly:
as §2

Assay [8] concerns Rattus norvegicus. The assay is described as follows: Antiallergic activity by rat passive cutaneous anaphylaxis (PCA) assay when administered per orally;value ranges between (0.32-1.04). The following applies: po. An outline of the steps:
as §2

Assay [9] deals with Rattus norvegicus. The assay is described as follows: Antiallergic activity by rat passive cutaneous anaphylaxis (PCA) assay when administered iv;value ranges between 0.02-0.07. An outline of the steps: as §1
The test system of assay [10] is Rattus norvegicus. The assay is described as follows: Antiallergic activity by rat passive cutaneous anaphylaxis (PCA) assay when administered perorally; value ranges between (1.3-3.3). The following applies: po. An outline of the steps:
as §2

Assay [11] concerns Rattus norvegicus. In words: Antiallergic activity by rat passive cutaneous anaphylaxis (PCA) assay when administered per orally;value ranges between (1.0-4.8). To be noted: po. Put shortly:
as §2

Assay [12] concerns Rattus norvegicus. In words: Antiallergic activity by rat passive cutaneous anaphylaxis (PCA) assay when administered perorally; value ranges between (2.9-15.4). The following applies: po. Put shortly: as §2
Assay [13] deals with Rattus norvegicus. In words: Antiallergic activity by rat passive cutaneous anaphylaxis (PCA) assay when administered iv.;value ranges between (0.2-1.8.). An outline of the steps:
as §1

Assay [14] has as its system Rattus norvegicus. In words: Antiallergic activity by rat passive cutaneous anaphylaxis (PCA) assay when administered iv.;value ranges between (0.04-0.3). An outline of the steps: as §1
The subject of assay [15] is Rattus norvegicus. The assay is described as follows: Antiallergic activity by rat passive cutaneous anaphylaxis (PCA) assay when administered perorally; value ranges between (0.4-2.3.). To be noted: po. Put shortly:
as §2

In assay [16] the test system is Rattus norvegicus. The assay is described as follows: Antiallergic activity by rat passive cutaneous anaphylaxis (PCA) assay when administered per orally;value ranges between (1.4-4.6.). To be noted: po. Put shortly:
as §2

The test system of assay [17] is Rattus norvegicus. In words: Antiallergic activity by rat passive cutaneous anaphylaxis (PCA) assay when administered per orally;value ranges between (1.02-2.15). The following applies: po. An outline of the steps:
as §2

Assay [18] relates to Rattus norvegicus. The assay is described as follows: Antiallergic activity by rat passive cutaneous anaphylaxis (PCA) assay when administered perorally; value ranges between […]. The following applies: po. An outline of the steps:
as §2

The test system of assay [19] is Rattus norvegicus. The assay is described as follows: Antiallergic activity by rat passive cutaneous anaphylaxis (PCA) assay when administered iv.;value ranges between (0.06-0.4). An outline of the steps:
as §1

In assay [20] the test system is Rattus norvegicus. In words: Antiallergic activity by rat passive cutaneous anaphylaxis (PCA) assay when administered per orally.;value ranges between (1.0-4.1.). To be noted: po. Put shortly: as §2
In assay [21] the test system is Rattus norvegicus. The assay is described as follows: Antiallergic activity by rat passive cutaneous anaphylaxis (PCA) assay when administered per orally;value ranges between (0.5-3.27). To be noted: po. An outline of the steps: as §2
In assay [22] the test system is Rattus norvegicus. The assay is described as follows: Antiallergic activity by rat passive cutaneous anaphylaxis (PCA) assay when administered per orally;value ranges between (0.7-1.6). To be noted: po. An outline of the steps:
as §2

The subject of assay [23] is Rattus norvegicus. The assay is described as follows: Antiallergic activity by rat passive cutaneous anaphylaxis (PCA) assay when administered iv;value ranges between (0.01-0.04.). An outline of the steps: as §1
Assay [24] has as its system Rattus norvegicus. The assay is described as follows: Antiallergic activity by rat passive cutaneous anaphylaxis (PCA) assay when administered per orally;value ranges between (1.5-9.0). To be noted: po. An outline of the steps:
as §2

Assay [25] relates to Rattus norvegicus. The assay is described as follows: Antiallergic activity by rat passive cutaneous anaphylaxis (PCA) assay when administered per orally;value ranges between (2.0-5.0.). To be noted: po. An outline of the steps: as §2
The test system of assay [26] is Rattus norvegicus. In words: Antiallergic activity by rat passive cutaneous anaphylaxis (PCA) assay when administered per orally;value ranges between (3.44-9.04). The following applies: po. An outline of the steps: as §2

Regarding `O=C(O)C(=O)Nc1nc(-c2ccccc2)cs1`, the ED50 was above 3 mg/kg in the assay on Rattus norvegicus [1] and around 1 mg/kg in the assay on Rattus norvegicus [2].

For the compound `O=C(O)C(=O)Nc1ncc(-c2ccccc2)s1`, the values for the ED50 in the assay on Rattus norvegicus [1] and with Rattus norvegicus [3] were around 0.3 mg/kg and 4.03 mg/kg, respectively.

For the compound `CCOC(=O)C(=O)Nc1nc(-c2ccc(OCC)cc2)cs1`, the ED50 in the assay on Rattus norvegicus [4] was determined as 2.1 mg/kg.

Consider `CCOC(=O)C(=O)Nc1nc(-c2cc(OC)c(OC)c(OC)c2)cs1`, for which, in the assay with Rattus norvegicus [5], the 50% effect level (ED50) was put at a dose of 14.5 mg/kg.

Consider `COc1cc(-c2csc(NC(=O)C(=O)O)n2)ccc1O.NCCO`, for which the ED50 in the assay on Rattus norvegicus [6] was 2.1 mg/kg; in the assay on Rattus norvegicus [1] it was below 0.1 mg/kg.

In the case of `CCOC(=O)C(=O)Nc1nc(-c2ccc(NC(C)=O)cc2)cs1`, the 50% effect level with Rattus norvegicus [7] (ED50) was put at a dose of 0.29 mg/kg.

Turning to `NCCO.O=C(O)C(=O)Nc1nc(-c2ccc3c(c2)OCCO3)cs1`, the ED50 amounted to 0.6 mg/kg in the assay with Rattus norvegicus [8] and 0.039 mg/kg with Rattus norvegicus [9].

In the assay with Rattus norvegicus [10], `Cc1sc(NC(=O)C(=O)O)nc1-c1ccccc1.NCCO` registered an ED50 of 2.5 mg/kg.

Compound `CCOC(=O)C(=O)Nc1nc(-c2ccc(O)c(C)c2)cs1` returned an ED50 with Rattus norvegicus [11] of 2.2 mg/kg.

Turning to `NCCO.O=C(O)C(=O)Nc1nc(-c2ccccc2O)cs1`, the ED50 stood at 6.7 mg/kg with Rattus norvegicus [12] and 0.62 mg/kg in the assay with Rattus norvegicus [13].

As to `NCCO.O=C(O)C(=O)Nc1nc(-c2ccc(F)cc2)cs1`, the ED50 came to 0.11 mg/kg in the assay with Rattus norvegicus [14] and 0.9 mg/kg in the assay on Rattus norvegicus [15].

In the case of `NCCO.O=C(O)C(=O)Nc1nc(-c2ccc([N+](=O)[O-])cc2)cs1`, the ED50 with Rattus norvegicus [16] is 2.5 mg/kg.

In the case of `COc1ccc(-c2csc(NC(=O)C(=O)O)n2)cc1OC`, in the assay with Rattus norvegicus [17], the ED50 worked out at 1.48 mg/kg.

Turning to `CCOC(=O)C(=O)Nc1nc(-c2ccccc2O)cs1`, in the assay on Rattus norvegicus [18], the 50% effect level (ED50) was put at a dose of 8.2 mg/kg.

Regarding `COc1cccc(-c2csc(NC(=O)C(=O)O)n2)c1`, the ED50 in the assay on Rattus norvegicus [19] stood at 0.16 mg/kg; in the assay with Rattus norvegicus [20], 2.1 mg/kg.

Compound `COC(=O)C(=O)Nc1nc(-c2ccc(OC)c(OC)c2)cs1` showed an ED50 with Rattus norvegicus [21] of 1.2 mg/kg.

For `CN(C)c1ccc(-c2csc(NC(=O)C(=O)O)n2)cc1`, the results for the ED50 in the assay with Rattus norvegicus [22] and with Rattus norvegicus [23] were 1.1 mg/kg and 0.02 mg/kg, respectively.

With `CCOC(=O)C(=O)Nc1nc(-c2ccc(O)cc2C)cs1`, in the assay on Rattus norvegicus [24], the ED50 was 3.7 mg/kg.

Compound `CCOC(=O)C(=O)Nc1nc(-c2ccc(N3CCCCC3)cc2)cs1` showed an ED50 in the assay on Rattus norvegicus [25] of 3.2 mg/kg.

In the case of `COc1cc(-c2csc(NC(=O)C(=O)O)n2)cc(OC)c1OC.NCCO`, the ED50 came out at 5.8 mg/kg in the assay on Rattus norvegicus [26] and 1 mg/kg in the assay with Rattus norvegicus [1].
